From PMC3466776 (Biochemistry, 2012)

Assays:
[1] = read-out: Kd for Ca^2+; cited from earlier work
CaM34 = CaM34 (Rattus norvegicus, UniProt P0DP29, D130A/D94A); assay: Stopped-flow Ca^2+ dissociation kinetics of CaM34; format: binding; conditions: mean ± SD of 3-8 experiments; for amplitude 2 (relative quin-2 fluorescence change), CaM34: as koff2, CaM34, 22 °C
How it was run: (§1)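 Rat His-CaM (2 μM) with 20 μM CaCl2, alone or with 2 μM synthetic AC1 or AC8 CaMBD peptide, is mixed 1:1 with 150 μM quin-2. These are pre-mix concentrations. Buffer is 20 mM MOPS pH 7.4, 100 mM KCl, 1 mM MgCl2, at 22 °C. Quin-2 fluorescence is read with excitation at 334 nm and a 405 nm cutoff filter. Five to eight runs are averaged and fit single- or double-exponentially. A relative amplitude of 0.03 equals one Ca2+. Values are mean ± SD of ≥3 averages.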

CaM12 = CaM12 (Rattus norvegicus, UniProt P0DP29, D21A/D57A); assay: Stopped-flow Ca^2+ dissociation kinetics of CaM12; format: binding; conditions: for amplitude 1 (relative quin-2 fluorescence change), CaM12: as koff1, CaM12, 22 °C; for amplitude 1 (relative quin-2 fluorescence change), CaM12 / amplitude 2 (relative quin-2 fluorescence change), CaM12: mean ± SD of 3-8 experiments; for amplitude 2 (relative quin-2 fluorescence change), CaM12: as koff2, CaM12, 22 °C
How it was run: as §1

CaMWT = CaMWT (Rattus norvegicus, UniProt P0DP29); assay: Stopped-flow Ca^2+ dissociation kinetics of CaMWT; format: binding; conditions: for number of Ca^2+ ions released, phase 1, CaMWT / number of Ca^2+ ions released, phase 2, CaMWT: 0.03 relative amplitude = one Ca^2+ ion; for amplitude 1 (relative quin-2 fluorescence change), CaMWT: as koff1, CaMWT; for amplitude 1 (relative quin-2 fluorescence change), CaMWT / amplitude 2 (relative quin-2 fluorescence change), CaMWT: mean ± SD of 3-8 experiments; for amplitude 2 (relative quin-2 fluorescence change), CaMWT: as koff2, CaMWT
How it was run: as §1

[2] = CaM12 with peptide, single-exponential fit, 22 °C, n = 3

Row | Molecule | Kd [1] [nM] | amplitude 2 (relative quin-2 fluorescence change), CaM34 (CaM34) | amplitude 1 (relative quin-2 fluorescence change), CaM12 (CaM12) | amplitude 2 (relative quin-2 fluorescence change), CaM12 (CaM12) | number of Ca^2+ ions released, phase 1, CaMWT (CaMWT; 22 °C) | number of Ca^2+ ions released, phase 2, CaMWT (CaMWT; 22 °C) | total Ca^2+ released in measurable phases, CaMWT (CaMWT; CaMWT with peptide, 22 °C) | amplitude 1 (relative quin-2 fluorescence change), CaMWT (CaMWT; 22 °C) | amplitude 2 (relative quin-2 fluorescence change), CaMWT (CaMWT; 22 °C) | amplitude 1 (relative quin-2 fluorescence change), CaM34 (CaM34; as koff1, CaM34, 22 °C) | amplitude, single-exponential fit, CaM12 (CaM12; [2]) | rate constant, single-exponential fit, CaM12 (CaM12; [2]) [s^–1] | total relative amplitude, CaMWT (CaMWT; CaMWT with peptide, 22 °C) | reduction of Ca^2+ dissociation speed, C-lobe (CaMWT; if slower release from both lobes, C-lobe) [fold] | reduction of Ca^2+ dissociation speed, N-lobe (CaMWT; if slower release from both lobes, N-lobe) [fold]
1 | COc1cc(N(CC(=O)O)CC(=O)O)c2nc(COc3cc(C)ccc3N(CC(=O)O)CC(=O)O)ccc2c1 [quin-2] | ~60 |  |  |  |  |  |  |  |  |  |  |  |  |  | 
2 | GSRPQRLLWQTAVRHITEQRFIHGH [AC8-Nt] |  | 0.027 ± 0.004 | 0.017 ± 0.002 | 0.022 ± 0.06 | 1 | 1 | 2 mol | 0.029 ± 0.008 | 0.027 ± 0.007 |  |  |  |  |  | 
3 | IKPAKRMKFKTVCYLLVQLMHCRKMFKA [AC1-C1b] |  | 0.032 ± 0.007 | 0.022 ± 0.010 | 0.012 ± 0.003 | 2 | 1 | 3 mol | 0.053 ± 0.001 | 0.024 ± 0.006 |  |  |  |  |  | 
4 | YSLAAVVLGLVQSLNRQRQKQLLNE [AC8-C2b] |  |  | 0.043 ± 0.007 | 0.021 ± 0.001 | 2 | 2 | four | 0.054 ± 0.006 | 0.053 ± 0.010 | 0.049 ± 0.006 | 0.054 ± 0.004 | 7.0 ± 1.3 | ~0.12 | 5 | > 60
